# HNF4A DNA FP = change in binding of human HNF4A to DNA, primary screen, biochemical, fluorescence polarization, FITC-DNA; activity change, % at 10 µM; 360,000 compounds, 0.3% hits; 1 h; in the data active means activity change above about 30%, passing the limit was not always enough
# TPT1 inh = Candida albicans TPT1 enzyme inhibitors, primary screen, biochemical, fluorescence polarization. tRNA 2'-phosphotransferase TPT1 (Candida albicans SC5314). recombinant caTPT1, FP RNA substrate dephosphorylation. inhibition, % at 5 µM. 300,000 compounds, 0.81% hits;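 active means inhibition above the mean of all tested compounds plus 3 SD, set per screening campaign, cut at about 24% in these data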
# IDE cell inh = human IDE inhibitors in live cells, primary screen, fluorescence polarization, HEK cells, FAbetaB substrate. inhibition, % at 5.59 µM. 320,000 compounds, 0.41% hits. FAbetaB cleavage. Insulin-degrading enzyme (Homo sapiens), P14735;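 active means percent inhibition above the average of all tested compounds plus 3 SD, set per screening campaign, cut at about 16% in these data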;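 further: IDE supplied by intact live HEK cells; FP after avidin binding of uncleaved biotin substrate so inhibition keeps polarization high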
# IDE act = human IDE activators in live cells, primary screen, fluorescence polarization, HEK cells, FAbeta-B substrate; Insulin-degrading enzyme (Homo sapiens), P14735; FAbeta-B cleavage; 0% vehicle, 100% cell-free pure enzyme wells; activation, % at 5.96 µM; 340,000 compounds, 0.073% hits; AID 493087, 2011;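 active means activation above the mean of all tested compounds plus 3 SD, set per screening campaign, cut at about 17% in these data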
# CSN deneddyl inh = inhibitors of CSN-mediated cullin deneddylation, primary screen, biochemical, fluorescence polarization, uHTS; COP9 signalosome complex subunit 5 (Homo sapiens), Q92905; Purified CSN, SCF-Nedd8-OG deneddylation; inhibition, % at 12.5 µM; 360,000 compounds, 0.38% hits; AID 651999, 2013;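 active means pattern-corrected inhibition above about 35%, with an unprinted fluorescence ratio check between 0.5 and 1.5, limit read from the data, passing the limit was not always enough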
# Target sequence (Q92905 whole entry, looked up, one chain of several): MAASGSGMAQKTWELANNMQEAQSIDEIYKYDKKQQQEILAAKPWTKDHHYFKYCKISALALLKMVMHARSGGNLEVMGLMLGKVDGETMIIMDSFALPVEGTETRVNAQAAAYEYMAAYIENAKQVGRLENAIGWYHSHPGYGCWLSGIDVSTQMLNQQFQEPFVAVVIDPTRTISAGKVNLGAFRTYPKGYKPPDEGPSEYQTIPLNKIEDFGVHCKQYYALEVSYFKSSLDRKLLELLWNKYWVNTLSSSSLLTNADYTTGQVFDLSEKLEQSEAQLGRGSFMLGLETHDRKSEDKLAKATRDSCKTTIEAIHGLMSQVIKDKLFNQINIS
#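 Assay system: HEK293T-derived human Csn5 enzyme; quantity: 0.24 nM enzyme; medium: Tris/NaCl/DTT buffer, pH 7.5; also added: substrate SCFSkp2-Nedd8OG, 10 nM; doses: 12.5 µM compound; schedule: 90 min reaction at room temperature; signal: FP; read-out: % inhibition of substrate cleavage by Csn5; benchmarks: substrate-only high control, full reaction low control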
# Tb MetRS inh = T. brucei MetRS inhibitors, primary screen, biochemical, luminescence; purified T. brucei MetRS, ATP depletion, Kinase-Glo luminescence; 360,000 compounds, 0.4% hits; AID 624268, 2012; methionyl-tRNA synthetase (Trypanosoma brucei brucei); inhibition, % at 11.9 µM;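 active means inhibition above a per-plate cutoff of the control wells' mean inhibition plus 3 SD, cut at about 5.5% in these data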
#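 assay system = parasite MetRS enzyme | timing = 15 min preincubation, 2 h reaction, all 25 °C | evaluation = percent inhibition relative to median high and low control wells | medium = HEPES buffer containing pyrophosphatase, BSA, spermine, DTT | compound = single dose, 11.9 µM final nominal, 0.9% final DMSO | detection = Kinase-Glo luminescence, ATP depletion format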
# caTPT1 confirm = Candida albicans TPT1 inhibitors, confirmation, biochemical, fluorescence polarization, triplicate | shares compounds with TPT1 inh | recombinant caTPT1, RNase T1 coupled | inhibition, % at 5 µM | 2,400 compounds, 74% hits | AID 2149, 2009;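 active means inhibition above the primary screen limit, the mean inhibition of all tested compounds plus 3 SD, cut at about 25% in these data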
# RNase T1 counter = RNase T1 inhibitors, counter-screen for TPT1 inhibitor project, biochemical, fluorescence polarization; shares compounds with TPT1 inh; RNase T1 cleavage, 1536-well; inhibition, % at 5 µM; 2,400 compounds, 83% hits; AID 2153, 2009;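 active means inhibition above the solvent-only control well mean plus 3 SD, limit set per screening run, cut at about 23% in these data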;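 further: inhibitors block cleavage so intact labeled substrate keeps polarization high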
# Target sequence (P00651 whole entry, looked up): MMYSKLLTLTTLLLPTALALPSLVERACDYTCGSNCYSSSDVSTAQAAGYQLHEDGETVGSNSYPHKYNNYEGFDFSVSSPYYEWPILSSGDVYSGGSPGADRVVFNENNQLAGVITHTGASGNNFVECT
# Hits are given with their value; i = inactive; nt = not tested or not shown. This is a sample that favours compounds with a hit; in the whole collection about 1.7% have one here.
SMILES,HNF4A DNA FP,TPT1 inh,IDE cell inh,IDE act,CSN deneddyl inh,Tb MetRS inh,caTPT1 confirm,RNase T1 counter
CN1CCc2c(sc3nc(NN)n(-c4ccc(Cl)cc4)c(=O)c23)C1,i,38,i,i,i,i,i,24
O=C1NC(c2ccco2)Nc2sc3c(c21)CCN(Cc1ccccc1)C3 (stereo not given),i,53.0,i,i,i,i,53.2,62.4
COc1cc(/C=C(\C#N)c2nc(-c3cc4ccccc4oc3=O)cs2)ccc1O,i,38,i,i,i,i,52,58
CN1CCc2c(sc3c2C(=O)NC(c2cn(Cc4ccccc4)c4ccccc24)N3)C1 (stereo not given),52,67,i,i,i,i,75,85
COc1ccc(N=Cc2ccccc2O)cc1,i,nt,nt,i,i,i,nt,nt
Cc1ccc(-n2nnnc2-c2cccs2)cc1[N+](=O)[O-],i,i,i,i,i,i,nt,nt
C=CCc1c(C)nc(-c2ccccc2)nc1N/N=C/c1ccccc1,i,i,i,i,i,i,nt,nt
C/C(=N/Nc1nc(-c2ccccc2F)nc2ccccc12)c1ccccc1O,i,32,i,i,i,i,36,51
O=[N+]([O-])c1c(N2CCN(CCO)CC2)nc2ccccn12,i,i,i,i,i,i,nt,nt
N#Cc1c(C(F)(F)F)cc(-c2ccc(Cl)c(Cl)c2)nc1SCCN1CCOCC1,i,i,i,i,i,i,nt,nt
CCOC(=O)N1CCC(N(CCN(C)C)C(=S)Nc2ccc(Oc3ccccc3)cc2)CC1,i,i,i,i,i,i,nt,nt
CCNc1ccc(Br)cc(C(=O)/C=C/c2ccccc2Cl)c1=O,i,53,i,i,i,i,88,94
CC(C)=C[C@H]1C[C@H](C)[C@H]2CC[C@H](C)c3c(O[C@@H]4OC[C@@H](O)[C@H](O)C4O)c(O)c(C)c1c32 (stereo not given in full),i,nt,i,i,i,i,nt,nt
COCCCN1CC(=O)N2C(c3cccc(C)c3)c3[nH]c4ccccc4c3C[C@H]2C1=O (stereo not given in full),i,i,i,i,i,i,nt,nt
Nc1nc(-c2ccccc2)c(CC(=O)O)s1,i,nt,nt,nt,i,i,nt,nt
O=C(CNC(=O)c1sc2ccccc2c1Cl)NCc1ccc(F)cc1,i,i,i,i,i,i,nt,nt
CN(C)S(=O)(=O)c1ccc(NC(=O)CCCNC(=O)c2ccc(Cl)cc2)cc1,i,i,i,i,i,i,nt,nt
CCOC(=O)C(C)Sc1nc(-c2ccco2)cc(C(F)(F)F)c1C#N (stereo not given),i,26,i,i,i,i,i,i
O=C(Nc1ccc(Cl)cn1)c1cccc(S(=O)(=O)N2CCCC2)c1,i,i,i,i,i,i,nt,nt
COc1ccc(/C=C(\C#N)C(=O)Nc2cccc3ncccc23)cc1OC,i,i,i,i,i,i,nt,nt
CN(C)CCNC(=O)c1c(O)c2c([nH]c1=O)CCCC2,i,37,i,i,i,i,i,25
CCCCN(C=O)c1c(CC)nc2ccc(C(=O)NCCCN3CCCC3=O)cn12,i,nt,nt,nt,i,i,nt,nt
O=C(CNC(=O)c1ccccc1)NCC(=O)OCC(=O)c1ccc([N+](=O)[O-])cc1,i,i,i,i,i,i,nt,nt
O=c1nc(/C=C/c2cccn2-c2ccc([N+](=O)[O-])cc2)cc(C(F)(F)F)[nH]1,i,84,i,i,i,i,47,66
CC(=O)Nc1nc(C)c(CCC2OCCO2)c(=O)[nH]1,i,i,i,i,i,i,nt,nt
SMILES,HNF4A DNA FP,TPT1 inh,IDE cell inh,IDE act,CSN deneddyl inh,Tb MetRS inh,caTPT1 confirm,RNase T1 counter
COc1cc(/C=C(\NC(=O)c2ccccc2)C(=O)N2CC3CC(C2)c2cccc(=O)n2C3)cc(OC)c1OC (stereo not given),i,i,i,i,i,i,nt,nt
CC(=O)Nc1ccc(NC(=O)C2CCN(S(C)(=O)=O)CC2)cc1,i,nt,nt,nt,i,i,nt,nt
CC[C@H](C)/C=C(C)/C=C/C(=O)Cc1cc(O)c(C)c(O)c1C=O,i,33.7,i,i,i,i,30.9,41.5
COc1nc(N)c(S(=O)(=O)c2ccccc2)cc1C#N,i,30,i,i,i,i,30,41
O=[N+]([O-])c1ccc(NN=Cc2ccccc2)nc1,i,nt,nt,i,i,i,nt,nt
Nc1c(C(=O)c2ccc(Cl)cc2)sc2nsc(SCCN3CCOCC3)c12,i,41,i,i,38,i,57,69
Cc1ccccc1-n1c(C)cc(/C=N/Nc2ccc([N+](=O)[O-])cn2)c1C,i,38,i,i,i,i,41,56
O=C(O)c1cccc(Cn2c(Cl)c(/C=N/Nc3ccccc3)sc2=O)c1,i,48,i,i,i,i,65,79
CCCCCCCCN1C(=O)[C@H](CC(=O)NCCCN2CCCC2=O)C[C@@]2(C(=O)OC)CC(C)(C)CC=C12,i,nt,nt,nt,i,i,nt,nt
CC1=[N+](CC(=O)c2ccccc2)CCn2cccc21,i,49,i,nt,i,i,i,i
CCN1/C(=C/C=C/C=C/C=C/c2sc3ccccc3[n+]2CC)Sc2ccccc21,60,30,i,i,i,i,i,29
C=CCc1cc(/C=C2/NC(=O)NC2=O)cc(OCC)c1O,i,i,i,i,i,i,nt,nt
N#C/C(=C\c1ccc(O)c(O)c1)C(=O)Nc1cccc2ncccc12,i,24,i,i,i,i,i,27
N=C1/C(=C\c2coc3ccc(O)cc3c2=O)C(=O)N=C2SC=CN12,i,65,i,i,i,i,67,76
Cc1ccc2ncnc(NCCCN3CCOCC3)c2c1,i,i,i,i,i,i,nt,nt
CCOC(=O)c1c(-c2ccc(OC)cc2)csc1/N=C/C1=C(O)CCCC1=O,i,138.5,i,i,i,i,32.8,49.6
CC1CCCCC1NC(=O)COC(=O)c1c2c(nc3ccccc13)/C(=C/c1ccco1)CC2 (stereo not given),i,33,i,i,i,i,29,41
CN(CCOc1ccc(Cl)c(Cl)c1)Cc1ccccc1,i,i,i,i,i,i,nt,nt
